From ChEMBL document CHEMBL1148464, “Cytotoxic activity of metal complexes of biogenic polyamines: polynuclear platinum(II) chelates” (J Med Chem, 2004)
pIC50: −log10 of the molar value.

Legend:
Type in all cases: functional, cell-based
[1] = tested on: HSC-3; assay: Cytotoxic potency against human HSC-3 cell line expressed as inhibitory concentration
Method in brief: (§1)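 Adherent cells grown in high-glucose DMEM with 10% FCS, harvested with trypsin/EDTA. Seeded at 3 × 10^5 cells/mL; drug at 5–150 µM added after 24 h, 37 °C. IC50 derived from 72 h exposure dose-response curves; only effects persisting 3 days after drug removal reported. Trypan blue counts plus MTT and Alamar blue viability readouts, triplicate.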

[2] = tested on: HeLa; assay: Cytotoxic potency against human HeLa cell line expressed as inhibitory concentration
Method in brief: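 Monolayers in high-glucose DMEM with 10% FCS, harvested with an EDTA/PBS dissociation medium. Plated at 3 × 10^5 cells/mL, dosed 24 h later with 5–150 µM at 37 °C. IC50 from 72 h dose-response curves, irreversible effects only (3-day drug-free recovery). Measured by Trypan blue exclusion, MTT (570 nm) and Alamar blue (570/600 nm) assays, in triplicate.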

[3] = tested on: MOLT-3; assay: Cytotoxic potency against human MOLT-3 cell line expressed as inhibitory concentration
Method in brief: (§2)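 Suspension cultures in RPMI-1640 with 25 mM HEPES and 10% FCS, seeded at 3 × 10^5 cells/mL; drug (5–150 µM) added 24 h later, 37 °C. IC50 taken from dose-response curves after 72 h exposure, counting irreversible effects only (drug washed out, 3 further days). Read-out by Trypan blue exclusion, MTT (4 h, 570 nm) and Alamar blue (8 h, 570/600 nm); triplicate.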

[4] = tested on: THP-1; assay: Cytotoxic potency against human THP-1 cell line expressed as inhibitory concentration; method in brief: as §2
[5] = tested on: L132; assay: Cytotoxic potency against human L-132 cell line expressed as inhibitory concentration; method in brief: as §1

Row | Sequence | pIC50 [1] | pIC50 [2] | pIC50 [3] | pIC50 [4] | pIC50 [5]
1 | CISPLATIN | 5.15 | 5.70 | 5.40 | 5.70 | 5.70
2 | CARBOPLATIN | 5.52 |  |  |  | 
